Measurements reported in ChEMBL document CHEMBL5058577, “EUbOPEN Chemogenomics Library 2 (Multiplex)” (2022).

Tested on: U2OS
Assay: Multiplex assay against U2OS
Assay type: toxicity, cell-based
Conditions: human
Outline: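 Cells were classed with CellPathfinder machine-learning gating, first as Hoechst high-intensity objects or normal cells, then (normal cells) as healthy, pyknosed or fragmented nuclei, and finally (pyknosed cells) as mitotic or apoptotic. Staining of live cells at seeding used Hoechst33342, BioTracker Green Microtubule Cytoskeleton Dye, MitoTracker Red and Annexin V Alexa Fluor 680, with imaging on a CQ1 microscope at 37°C and 5% CO2 after compound addition. Tubulin, mitochondrial-mass and membrane-permeability phenotypes are per cents of healthy-nucleus cells.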

[1] = 12 h, 1 µM, compound concentration 1 uM, replicate 1
[2] = 12 h, 1 µM, compound concentration 1 uM, replicate 2
[3] = 12 h, 10 µM, compound concentration 10 uM, replicate 1
[4] = 12 h, 10 µM, compound concentration 10 uM, replicate 2
[5] = 24 h, 1 µM, compound concentration 1 uM, replicate 1
[6] = 24 h, 1 µM, compound concentration 1 uM, replicate 2
[7] = 24 h, 10 µM, compound concentration 10 uM, replicate 1
[8] = 24 h, 10 µM, compound concentration 10 uM, replicate 2
[9] = 48 h, 1 µM, compound concentration 1 uM, replicate 1
[10] = 48 h, 1 µM, compound concentration 1 uM, replicate 2
[11] = 48 h, 10 µM, compound concentration 10 uM, replicate 1
[12] = 48 h, 10 µM, compound concentration 10 uM, replicate 2

Cc1cccc(NC(=O)CN2CCC(c3ccccn3)CC2)c1.Cl.Cl
Population Apoptotic (%) [1]: 90%
Population Fragmented Nuclei (%) [1]: 27%
Population Healthy Nuclei (%) [1]: 67%
Population Hoechst High Intensity Objects (%) [1]: 1%
Population Membrane Permeable-Phenotype (%) [1]: 5%
Population Mitochondria Different-Phenotype (%) [1]: 2%
Population Mitotic Cells (%) [1]: 9%
Population Normal (%) [1]: 98%
Population Pyknosed Nuclei (%) [1]: 5%
Population Tubulin-Different-Phenotype (%) [1]: 3%
Total Cell Count [1]: 208
Population Apoptotic (%) [2]: 57%
Population Fragmented Nuclei (%) [2]: 17%
Population Healthy Nuclei (%) [2]: 76%
Population Hoechst High Intensity Objects (%) [2]: 0%
Population Membrane Permeable-Phenotype (%) [2]: 4%
Population Mitotic Cells (%) [2]: 42%
Population Normal (%) [2]: 99%
Population Pyknosed Nuclei (%) [2]: 6%
Total Cell Count [2]: 111
Population Apoptotic (%) [3]: 72%
Population Fragmented Nuclei (%) [3]: 34%
Population Healthy Nuclei (%) [3]: 55%
Population Hoechst High Intensity Objects (%) [3]: 2%
Population Membrane Permeable-Phenotype (%) [3]: 8%
Population Mitochondria Different-Phenotype (%) [3]: 6%
Population Mitotic Cells (%) [3]: 27%
Population Normal (%) [3]: 97%
Population Pyknosed Nuclei (%) [3]: 10%
Population Tubulin-Different-Phenotype (%) [3]: 3%
Total Cell Count [3]: 216
Population Apoptotic (%) [4]: 66%
Population Fragmented Nuclei (%) [4]: 21%
Population Healthy Nuclei (%) [4]: 70%
Population Hoechst High Intensity Objects (%) [4]: 1%
Population Membrane Permeable-Phenotype (%) [4]: 12%
Population Mitochondria Different-Phenotype (%) [4]: 7%
Population Mitotic Cells (%) [4]: 33%
Population Normal (%) [4]: 98%
Population Pyknosed Nuclei (%) [4]: 8%
Population Tubulin-Different-Phenotype (%) [4]: 9%
Total Cell Count [4]: 111
Population Apoptotic (%) [5]: 76%
Population Fragmented Nuclei (%) [5]: 22%
Population Healthy Nuclei (%) [5]: 70%
Population Hoechst High Intensity Objects (%) [5]: 3%
Population Membrane Permeable-Phenotype (%) [5]: 5%
Population Mitochondria Different-Phenotype (%) [5]: 3%
Population Mitotic Cells (%) [5]: 23%
Population Normal (%) [5]: 96%
Population Pyknosed Nuclei (%) [5]: 7%
Population Tubulin-Different-Phenotype (%) [5]: 3%
Total Cell Count [5]: 249
Population Apoptotic (%) [6]: 73%
Population Fragmented Nuclei (%) [6]: 21%
Population Healthy Nuclei (%) [6]: 67%
Population Hoechst High Intensity Objects (%) [6]: 0%
Population Membrane Permeable-Phenotype (%) [6]: 7%
Population Mitochondria Different-Phenotype (%) [6]: 4%
Population Mitotic Cells (%) [6]: 26%
Population Normal (%) [6]: 99%
Population Pyknosed Nuclei (%) [6]: 11%
Population Tubulin-Different-Phenotype (%) [6]: 5%
Total Cell Count [6]: 135
Population Apoptotic (%) [7]: 85%
Population Fragmented Nuclei (%) [7]: 32%
Population Healthy Nuclei (%) [7]: 55%
Population Hoechst High Intensity Objects (%) [7]: 3%
Population Membrane Permeable-Phenotype (%) [7]: 6%
Population Mitochondria Different-Phenotype (%) [7]: 3%
Population Mitotic Cells (%) [7]: 14%
Population Normal (%) [7]: 96%
Population Pyknosed Nuclei (%) [7]: 11%
Population Tubulin-Different-Phenotype (%) [7]: 2%
Total Cell Count [7]: 243
Population Apoptotic (%) [8]: 75%
Population Fragmented Nuclei (%) [8]: 20%
Population Healthy Nuclei (%) [8]: 73%
Population Hoechst High Intensity Objects (%) [8]: 2%
Population Membrane Permeable-Phenotype (%) [8]: 17%
Population Mitochondria Different-Phenotype (%) [8]: 5%
Population Mitotic Cells (%) [8]: 25%
Population Normal (%) [8]: 97%
Population Pyknosed Nuclei (%) [8]: 6%
Population Tubulin-Different-Phenotype (%) [8]: 10%
Total Cell Count [8]: 131
Population Apoptotic (%) [9]: 82%
Population Fragmented Nuclei (%) [9]: 18%
Population Healthy Nuclei (%) [9]: 72%
Population Hoechst High Intensity Objects (%) [9]: 2%
Population Membrane Permeable-Phenotype (%) [9]: 6%
Population Mitochondria Different-Phenotype (%) [9]: 3%
Population Mitotic Cells (%) [9]: 17%
Population Normal (%) [9]: 97%
Population Pyknosed Nuclei (%) [9]: 8%
Population Tubulin-Different-Phenotype (%) [9]: 3%
Total Cell Count [9]: 341
Population Apoptotic (%) [10]: 94%
Population Fragmented Nuclei (%) [10]: 17%
Population Hoechst High Intensity Objects (%) [10]: 3%
Population Membrane Permeable-Phenotype (%) [10]: 2%
Population Mitotic Cells (%) [10]: 5%
Population Normal (%) [10]: 96%
Population Pyknosed Nuclei (%) [10]: 10%
Population Tubulin-Different-Phenotype (%) [10]: 2%
Total Cell Count [10]: 182
Population Apoptotic (%) [11]: 96%
Population Fragmented Nuclei (%) [11]: 29%
Population Healthy Nuclei (%) [11]: 60%
Population Hoechst High Intensity Objects (%) [11]: 3%
Population Membrane Permeable-Phenotype (%) [11]: 6%
Population Mitochondria Different-Phenotype (%) [11]: 6%
Population Mitotic Cells (%) [11]: 3%
Population Normal (%) [11]: 96%
Population Pyknosed Nuclei (%) [11]: 9%
Population Tubulin-Different-Phenotype (%) [11]: 3%
Total Cell Count [11]: 303
Population Apoptotic (%) [12]: 83%
Population Fragmented Nuclei (%) [12]: 19%
Population Healthy Nuclei (%) [12]: 74%
Population Membrane Permeable-Phenotype (%) [12]: 10%
Population Mitochondria Different-Phenotype (%) [12]: 4%
Population Mitotic Cells (%) [12]: 16%
Population Pyknosed Nuclei (%) [12]: 6%
Population Tubulin-Different-Phenotype (%) [12]: 4%
Total Cell Count [12]: 198
